In ChEMBL document CHEMBL1146093, “Identification of ellagic acid as potent inhibitor of protein kinase CK2: a successful example of a virtual screening application” (J Med Chem, 2006):

Experiments:
[1] = molecular target: Tyrosine-protein kinase Fgr (Rattus norvegicus, UniProt Q6P6U0); experiment: Inhibition of rat spleen FGR; format: tissue-based
How it was run: (§1)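 Each kinase's activity was measured by a method given in the Supporting Information. IC50 values are means of at least three independent experiments, with SEM never above 15%.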

[2] = molecular target: Tyrosine-protein kinase CSK (Rattus norvegicus, UniProt P32577); experiment: Inhibition of rat spleen CSK; format: tissue-based; how it was run: as §1
[3] = molecular target: Dual specificity tyrosine-phosphorylation-regulated kinase 1A (Homo sapiens, UniProt Q13627); experiment: Inhibition of human recombinant DYRK1a; how it was run: as §1
FEPD = experiment: Antiproliferative activity against FEPD by MTT assay; format: functional, Homo sapiens
How it was run: (§2)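 MTT viability in ALCL lines cultured 48 h with or without compound at 5-100 × 10^-6 M. Viability is expressed relative to DMSO-treated control cells, set at 1.0. Values are means of triplicate cultures.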

[4] = molecular target: Proto-oncogene tyrosine-protein kinase receptor Ret (Homo sapiens, UniProt P07949); experiment: Inhibition of RET; how it was run: as §1
[5] = molecular target: T1, NPM/ALK (Nucleophosmin/ALK tyrosine kinase receptor) (Homo sapiens) (UniProt Q9UM73+P06748); experiment: Antiproliferative activity against SUDHL1 expressing NPM-ALK by MTT assay; format: functional; conditions: concentration not given here; how it was run: as §2
[6] = molecular target: Tyrosine-protein kinase SYK (Rattus norvegicus, UniProt Q64725); experiment: Inhibition of rat spleen SYK; format: tissue-based; how it was run: as §1
[7] = molecular target: Glycogen synthase kinase-3 beta (Homo sapiens, UniProt P49841); experiment: Inhibition of human recombinant GSK3-beta; how it was run: as §1
[8] = molecular target: Tyrosine-protein kinase Lyn (Rattus norvegicus, UniProt Q07014); experiment: Inhibition of rat spleen Lyn; format: tissue-based; how it was run: as §1
[9] = molecular target: T2, Receptor-type tyrosine-protein kinase FLT3 (Homo sapiens, UniProt P36888); experiment: Inhibition of FLT3; how it was run: as §1
T2 sequence (P36888 whole entry): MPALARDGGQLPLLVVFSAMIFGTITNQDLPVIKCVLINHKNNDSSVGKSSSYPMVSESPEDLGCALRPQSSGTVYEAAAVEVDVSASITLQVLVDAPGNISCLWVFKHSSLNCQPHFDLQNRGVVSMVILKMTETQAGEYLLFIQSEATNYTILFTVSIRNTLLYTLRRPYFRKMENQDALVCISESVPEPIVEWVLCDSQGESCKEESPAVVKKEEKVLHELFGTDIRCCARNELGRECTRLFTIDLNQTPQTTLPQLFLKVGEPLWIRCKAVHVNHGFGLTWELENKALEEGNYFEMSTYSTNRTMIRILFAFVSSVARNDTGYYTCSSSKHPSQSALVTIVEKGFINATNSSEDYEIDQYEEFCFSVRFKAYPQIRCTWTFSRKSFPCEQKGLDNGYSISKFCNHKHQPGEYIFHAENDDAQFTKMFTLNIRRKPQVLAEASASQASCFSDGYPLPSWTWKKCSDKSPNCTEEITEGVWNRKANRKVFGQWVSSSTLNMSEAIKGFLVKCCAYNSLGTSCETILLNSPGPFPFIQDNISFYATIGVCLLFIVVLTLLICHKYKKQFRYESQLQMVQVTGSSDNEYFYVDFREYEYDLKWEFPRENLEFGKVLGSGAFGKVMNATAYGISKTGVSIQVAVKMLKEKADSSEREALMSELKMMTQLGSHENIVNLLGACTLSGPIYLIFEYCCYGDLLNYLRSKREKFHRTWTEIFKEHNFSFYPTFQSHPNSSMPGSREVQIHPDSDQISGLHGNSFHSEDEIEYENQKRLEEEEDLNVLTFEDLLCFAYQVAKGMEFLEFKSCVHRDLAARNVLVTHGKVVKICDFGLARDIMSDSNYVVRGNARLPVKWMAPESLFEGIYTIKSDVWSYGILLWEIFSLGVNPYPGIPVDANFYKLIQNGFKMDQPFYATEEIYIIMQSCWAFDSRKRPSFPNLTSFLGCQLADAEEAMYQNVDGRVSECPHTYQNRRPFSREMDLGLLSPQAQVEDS

[10] = molecular target: T1, NPM/ALK (Nucleophosmin/ALK tyrosine kinase receptor) (Homo sapiens); experiment: Antiproliferative activity against SR786 expressing NPM-ALK by MTT assay; format: functional; conditions: concentration not given here; how it was run: as §2
[11] = Inhibition of rat liver CK1; how it was run: as §1
[12] = Inhibition of rat liver CK2; how it was run: as §1
[13] = molecular target: NPM/ALK (Nucleophosmin/ALK tyrosine kinase receptor) (Homo sapiens, UniProt Q9UM73); experiment: Inhibition of NPM-ALK; format: protein assay; how it was run: as §1
[14] = molecular target: T1, NPM/ALK (Nucleophosmin/ALK tyrosine kinase receptor) (Homo sapiens); experiment: Antiproliferative activity against KARPAS299 expressing NPM-ALK by MTT assay; format: functional; conditions: concentration not given here; how it was run: as §2
[15] = molecular target: cAMP-dependent protein kinase (PKA) (Homo sapiens, UniProt P22694+P17612+P22612); experiment: Inhibition of PKA; format: protein assay; how it was run: as §1

T1 sequence (P06748 whole entry partner): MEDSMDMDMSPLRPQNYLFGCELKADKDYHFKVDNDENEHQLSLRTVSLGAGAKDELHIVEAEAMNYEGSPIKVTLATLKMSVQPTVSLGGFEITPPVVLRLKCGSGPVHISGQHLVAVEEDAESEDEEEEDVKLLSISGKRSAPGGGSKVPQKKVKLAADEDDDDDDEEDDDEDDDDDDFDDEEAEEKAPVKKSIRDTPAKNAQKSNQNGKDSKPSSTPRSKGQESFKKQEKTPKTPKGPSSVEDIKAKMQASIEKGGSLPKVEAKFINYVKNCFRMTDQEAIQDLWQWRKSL
T1 sequence (Q9UM73 19-1620 limits assumed): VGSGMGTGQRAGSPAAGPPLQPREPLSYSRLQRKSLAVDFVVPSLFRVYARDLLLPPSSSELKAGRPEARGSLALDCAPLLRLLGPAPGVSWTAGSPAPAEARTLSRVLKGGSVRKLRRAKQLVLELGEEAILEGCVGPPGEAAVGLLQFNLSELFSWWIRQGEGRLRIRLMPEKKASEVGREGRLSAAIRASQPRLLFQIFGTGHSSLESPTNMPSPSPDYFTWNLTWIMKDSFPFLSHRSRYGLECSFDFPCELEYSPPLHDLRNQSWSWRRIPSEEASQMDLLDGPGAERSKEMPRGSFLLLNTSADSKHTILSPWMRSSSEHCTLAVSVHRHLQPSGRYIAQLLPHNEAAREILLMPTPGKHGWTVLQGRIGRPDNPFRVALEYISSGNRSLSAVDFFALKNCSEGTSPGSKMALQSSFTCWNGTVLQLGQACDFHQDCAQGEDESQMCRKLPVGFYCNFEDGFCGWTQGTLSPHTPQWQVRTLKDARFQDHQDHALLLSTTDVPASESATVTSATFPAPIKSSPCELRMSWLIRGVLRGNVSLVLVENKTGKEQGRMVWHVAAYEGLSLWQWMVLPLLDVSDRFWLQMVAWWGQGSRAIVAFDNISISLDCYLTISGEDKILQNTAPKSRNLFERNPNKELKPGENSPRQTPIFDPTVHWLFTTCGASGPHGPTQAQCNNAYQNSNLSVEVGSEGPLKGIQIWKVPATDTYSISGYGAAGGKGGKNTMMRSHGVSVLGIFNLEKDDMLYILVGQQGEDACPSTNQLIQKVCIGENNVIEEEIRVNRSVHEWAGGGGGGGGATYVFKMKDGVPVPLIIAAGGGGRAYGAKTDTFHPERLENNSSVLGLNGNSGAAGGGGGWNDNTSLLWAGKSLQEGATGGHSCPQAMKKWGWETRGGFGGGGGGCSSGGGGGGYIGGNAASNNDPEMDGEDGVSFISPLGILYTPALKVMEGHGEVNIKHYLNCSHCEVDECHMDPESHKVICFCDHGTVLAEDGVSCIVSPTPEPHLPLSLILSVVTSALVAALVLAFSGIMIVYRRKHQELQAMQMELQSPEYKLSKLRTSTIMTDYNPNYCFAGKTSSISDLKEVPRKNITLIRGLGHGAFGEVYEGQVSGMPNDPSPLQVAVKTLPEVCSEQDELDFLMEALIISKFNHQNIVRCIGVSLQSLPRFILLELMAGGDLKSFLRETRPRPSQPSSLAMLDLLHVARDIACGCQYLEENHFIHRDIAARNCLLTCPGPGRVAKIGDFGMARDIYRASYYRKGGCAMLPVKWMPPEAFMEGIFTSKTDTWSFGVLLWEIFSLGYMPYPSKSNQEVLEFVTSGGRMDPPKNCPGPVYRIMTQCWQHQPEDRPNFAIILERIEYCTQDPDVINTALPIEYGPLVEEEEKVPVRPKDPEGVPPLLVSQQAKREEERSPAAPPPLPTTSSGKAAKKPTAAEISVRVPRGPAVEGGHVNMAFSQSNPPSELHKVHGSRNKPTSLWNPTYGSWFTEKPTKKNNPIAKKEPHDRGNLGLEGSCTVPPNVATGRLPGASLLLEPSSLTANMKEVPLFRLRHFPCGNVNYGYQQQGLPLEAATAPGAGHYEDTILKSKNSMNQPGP
Sequence of NPM/ALK (Nucleophosmin/ALK tyrosine kinase receptor) (Q9UM73 whole entry): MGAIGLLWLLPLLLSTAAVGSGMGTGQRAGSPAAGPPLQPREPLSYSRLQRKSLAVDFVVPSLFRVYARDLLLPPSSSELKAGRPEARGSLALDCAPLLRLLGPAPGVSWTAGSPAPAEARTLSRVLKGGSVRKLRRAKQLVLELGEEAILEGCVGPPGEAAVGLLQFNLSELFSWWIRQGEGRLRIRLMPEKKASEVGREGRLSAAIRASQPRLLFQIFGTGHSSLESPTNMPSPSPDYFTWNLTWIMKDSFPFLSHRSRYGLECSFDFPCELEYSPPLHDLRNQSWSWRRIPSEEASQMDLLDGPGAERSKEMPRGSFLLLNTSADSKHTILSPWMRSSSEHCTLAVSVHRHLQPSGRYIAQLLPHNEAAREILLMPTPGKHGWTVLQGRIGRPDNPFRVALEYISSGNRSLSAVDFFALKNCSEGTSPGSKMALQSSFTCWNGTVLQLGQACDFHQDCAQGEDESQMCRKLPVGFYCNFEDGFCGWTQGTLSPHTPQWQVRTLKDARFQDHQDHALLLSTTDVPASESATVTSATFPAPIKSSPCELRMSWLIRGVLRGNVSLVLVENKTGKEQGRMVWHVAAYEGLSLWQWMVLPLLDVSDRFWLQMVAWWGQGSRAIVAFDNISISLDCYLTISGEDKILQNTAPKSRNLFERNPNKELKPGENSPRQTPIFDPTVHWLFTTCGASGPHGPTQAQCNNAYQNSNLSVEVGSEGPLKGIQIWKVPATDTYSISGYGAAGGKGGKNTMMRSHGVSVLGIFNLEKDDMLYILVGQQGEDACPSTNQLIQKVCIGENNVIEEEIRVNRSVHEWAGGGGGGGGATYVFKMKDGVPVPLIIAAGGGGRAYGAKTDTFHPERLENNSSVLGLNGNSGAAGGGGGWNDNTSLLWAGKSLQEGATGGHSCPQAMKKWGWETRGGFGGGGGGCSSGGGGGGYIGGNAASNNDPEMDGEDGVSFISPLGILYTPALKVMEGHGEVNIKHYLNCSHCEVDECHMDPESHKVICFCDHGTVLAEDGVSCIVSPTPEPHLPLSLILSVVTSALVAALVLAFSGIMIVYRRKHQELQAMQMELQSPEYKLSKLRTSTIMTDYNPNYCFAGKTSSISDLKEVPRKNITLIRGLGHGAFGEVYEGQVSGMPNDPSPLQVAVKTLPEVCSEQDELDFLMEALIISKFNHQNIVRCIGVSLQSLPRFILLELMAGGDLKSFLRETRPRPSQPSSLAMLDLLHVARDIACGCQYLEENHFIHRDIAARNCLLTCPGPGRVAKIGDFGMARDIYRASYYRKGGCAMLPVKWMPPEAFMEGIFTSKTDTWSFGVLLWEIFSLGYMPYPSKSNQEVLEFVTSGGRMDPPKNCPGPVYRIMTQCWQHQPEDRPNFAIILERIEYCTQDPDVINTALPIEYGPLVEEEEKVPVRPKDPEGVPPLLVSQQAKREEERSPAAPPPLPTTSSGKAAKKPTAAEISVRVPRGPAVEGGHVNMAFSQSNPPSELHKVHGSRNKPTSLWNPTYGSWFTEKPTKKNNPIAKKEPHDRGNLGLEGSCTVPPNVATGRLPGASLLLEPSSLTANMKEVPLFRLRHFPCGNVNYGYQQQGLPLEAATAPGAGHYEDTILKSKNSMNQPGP
Sequence of NPM/ALK (Nucleophosmin/ALK tyrosine kinase receptor) (P06748 whole entry, further chain): as the sequence (P06748 whole entry partner) above
Sequence of Glycogen synthase kinase-3 beta (P49841 whole entry): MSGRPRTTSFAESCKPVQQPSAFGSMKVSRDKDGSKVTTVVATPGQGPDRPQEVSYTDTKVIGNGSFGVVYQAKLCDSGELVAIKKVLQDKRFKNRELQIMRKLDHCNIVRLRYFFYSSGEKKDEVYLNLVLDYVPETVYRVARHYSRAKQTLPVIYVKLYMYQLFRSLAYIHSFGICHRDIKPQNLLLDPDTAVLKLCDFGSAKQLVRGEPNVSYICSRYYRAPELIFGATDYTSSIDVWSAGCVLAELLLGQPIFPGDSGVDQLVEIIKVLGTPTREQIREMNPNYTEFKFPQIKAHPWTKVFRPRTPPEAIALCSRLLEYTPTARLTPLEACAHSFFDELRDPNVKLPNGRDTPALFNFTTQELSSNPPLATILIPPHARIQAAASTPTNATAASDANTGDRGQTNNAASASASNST
Sequence of Tyrosine-protein kinase Fgr (Q6P6U0 whole entry): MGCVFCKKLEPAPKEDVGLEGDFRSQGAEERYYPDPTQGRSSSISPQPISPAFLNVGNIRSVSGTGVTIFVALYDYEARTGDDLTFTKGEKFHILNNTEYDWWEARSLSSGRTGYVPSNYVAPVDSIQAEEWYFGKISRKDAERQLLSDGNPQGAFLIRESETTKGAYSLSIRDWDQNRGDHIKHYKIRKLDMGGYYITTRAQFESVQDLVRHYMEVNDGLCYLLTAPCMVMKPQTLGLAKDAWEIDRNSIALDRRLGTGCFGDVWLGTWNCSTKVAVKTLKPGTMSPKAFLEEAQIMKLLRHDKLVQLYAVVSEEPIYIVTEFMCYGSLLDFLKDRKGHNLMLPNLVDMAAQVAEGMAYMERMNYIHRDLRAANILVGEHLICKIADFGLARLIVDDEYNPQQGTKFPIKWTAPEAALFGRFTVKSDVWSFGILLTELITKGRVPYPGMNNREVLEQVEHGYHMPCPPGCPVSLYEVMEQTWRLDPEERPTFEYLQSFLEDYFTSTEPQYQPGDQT
Sequence of Tyrosine-protein kinase Lyn (Q07014 whole entry): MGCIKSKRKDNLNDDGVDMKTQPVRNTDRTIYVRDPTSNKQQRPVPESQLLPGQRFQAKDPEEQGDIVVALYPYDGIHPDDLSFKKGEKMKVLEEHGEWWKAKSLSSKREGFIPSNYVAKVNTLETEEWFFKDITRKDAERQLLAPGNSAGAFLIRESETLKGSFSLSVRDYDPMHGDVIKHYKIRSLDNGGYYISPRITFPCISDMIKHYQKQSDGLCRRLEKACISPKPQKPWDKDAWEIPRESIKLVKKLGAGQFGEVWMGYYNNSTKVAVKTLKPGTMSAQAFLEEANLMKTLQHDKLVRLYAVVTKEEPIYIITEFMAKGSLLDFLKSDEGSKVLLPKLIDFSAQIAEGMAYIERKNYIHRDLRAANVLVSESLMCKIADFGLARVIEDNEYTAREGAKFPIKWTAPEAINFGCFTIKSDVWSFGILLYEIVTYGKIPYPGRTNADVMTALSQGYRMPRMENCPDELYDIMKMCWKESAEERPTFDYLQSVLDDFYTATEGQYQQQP

IC50 [1]: 9.4 µM
IC50 [2]: > 40 µM
IC50 [3]: > 40 µM
IC50 [4]: > 40 µM
inhibition [5]: 85%
IC50 [6]: 4.3 µM
IC50 [7]: 7.5 µM
IC50 [8]: 2.9 µM
IC50 [9]: > 40 µM
inhibition [10]: 40%
IC50 [11]: 13 µM
IC50 [12]: 0.04 µM
Ki [12]: 0.02 µM
IC50 [13]: > 40 µM
inhibition [14]: 60%
IC50 [15]: 3.5 µM
Compound: O=c1oc2c(O)c(O)cc3c(=O)oc4c(O)c(O)cc1c4c23 [ELLAGIC ACID]
Inhibition (FEPD): 70%
